How the values were obtained:
[1] = tested on: cADPR-evoked Ca^2+ release; experiment: cADPR-evoked Ca2+ release in sea urchin egg homogenate; type: biochemical, Strongylocentrotus purpuratus; settings: for inhibition of cADPR-evoked Ca2+ signals: primary screen, 6 min preincubation; for mode of inhibition of cADPR action: cADPR concentration-response curves at increasing inhibitor concentrations
How it was run: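 Primary screen in S. purpuratus egg homogenate, loaded with Ca2+ and 3 μM fluo-3 at 17°C and diluted stepwise to 1.25% over 3 h. Fluo-3 was read at ex 485/em 525 nm. Library compounds at 25 μM final were preincubated for 6 min (35 cycles), then cADPR 300 nM final was added. Screens ran in singlicate or duplicate, with Z' calculated from vehicle and cADPR responses.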

[2] = tested on: NAADP-evoked Ca^2+ release; experiment: NAADP-evoked Ca2+ release in sea urchin egg homogenate; type: biochemical, Strongylocentrotus purpuratus; settings: NAADP 200 nM; at concentrations completely inhibiting cADPR-evoked signals
[3] = tested on: IP3-evoked Ca^2+ release; experiment: IP3-evoked Ca2+ release in sea urchin egg homogenate; type: biochemical, Strongylocentrotus purpuratus; settings: IP3 500 nM; at concentrations completely inhibiting cADPR-evoked signals
[4] = tested on: RyRs (caffeine-evoked Ca^2+ release); experiment: caffeine-evoked Ca2+ release in sea urchin egg homogenate; type: biochemical, Strongylocentrotus purpuratus; settings: caffeine 15 mM
How it was run: (§1)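 Fluo-3-loaded S. purpuratus egg homogenate (1.25%, pH 7.2 intracellular-like medium, 17°C loading) was preincubated with increasing test compound concentrations. Release was then evoked by cADPR 300 nM, caffeine 15 mM or ryanodine 100 μM, with fluorescence read at ex 485/em 525 nm. Concentration-response data came from three independent biological experiments with four technical replicates each.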

[5] = tested on: RyRs (ryanodine-evoked Ca^2+ release); experiment: ryanodine-evoked Ca2+ release in sea urchin egg homogenate; type: biochemical, Strongylocentrotus purpuratus; settings: ryanodine 100 μM
How it was run: as §1

[6] = tested on: cADPR-sensitive Ca^2+ stores; type: biochemical, Strongylocentrotus purpuratus; settings: ≤100μM
[7] = tested on: U2OS cells; experiment: cADPR microinjection into single U2OS cells expressing GCaMP-6M; type: cell-based, human; settings: 5 μM preincubation; cADPR 30 μM pipette concentration
How it was run: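 U2OS cells were transfected with GCaMP-6M two days prior, seeded on collagen dishes and perfused with Ca2+-free HBSS. Cells in 5 μM test compound or 0.05% DMSO were microinjected with intracellular buffer (110 mM KCl, 10 mM NaCl, 20 mM HEPES, pH 7.2) containing vehicle or cADPR, giving about 300 nM intracellular. Spinning-disk imaging (ex 488 nm) gave peak ΔF/F0 and area under curve. Data from three independent experiments, mean ± stdev.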

[8] = tested on: human induced pluripotent stem cells (iPSCs); experiment: cardiomyocyte differentiation of induced pluripotent stem cells; type: cell-based; settings: 1 μM for 5 days, versus control cultures
How it was run: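 Human iPSCs derived from dermal fibroblasts were grown on Matrigel in mTeSR1 and differentiated by Wnt modulation (CHIR, then 5 μM IWP-4 at day 3). From day 0 they received 1 μM test compound (from a 10 mM DMSO stock) or DMSO for 23 h or 5 days. Troponin T-positive cells per Hoechst-stained nuclei were counted at day 8 or 15. Western blot troponin T was normalized to GAPDH as % vehicle. Three independent experiments, mean ± stdev.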

[9] = target: RyR1 (Sus scrofa, UniProt P16960); experiment: [3H]-ryanodine binding to skeletal SR vesicles; design: species or system porcine
How it was run: (§2)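 Porcine SR vesicles, skeletal (1 mg/mL, 10 nM [3H]-ryanodine) and cardiac (3 mg/mL, 7.5 nM [3H]-ryanodine), were incubated for 3 h at 37°C with test compound or 0.02% DMSO. The pH 7.0 K-PIPES buffer contained 150 mM KCl, 0.1 μM calmodulin, GSH, DTT, 1 mM EGTA and CaCl2 giving 100 nM or 30 μM free Ca2+. Non-specific binding was defined with 40 μM unlabeled ryanodine. Bound ligand was filtered and counted by scintillation, and expressed relative to DMSO. Three SR batches, triplicates.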

[10] = target: RyR2 (Sus scrofa, UniProt A0A5G2R1W3); experiment: [3H]-ryanodine binding to cardiac SR vesicles; design: species or system porcine
How it was run: as §2

[11] = tested on: NAADP-evoked Ca^2+ release; settings: data from a recent screen against NAADP action; ref Gunaratne et al., 2018; cited from earlier work
[12] = tested on: mouse embryonic stem (ES) cells; settings: 100 μM; ref Wei et al., 2012; cited from earlier work

Sequence of RyR2 (A0A5G2R1W3 20-4900): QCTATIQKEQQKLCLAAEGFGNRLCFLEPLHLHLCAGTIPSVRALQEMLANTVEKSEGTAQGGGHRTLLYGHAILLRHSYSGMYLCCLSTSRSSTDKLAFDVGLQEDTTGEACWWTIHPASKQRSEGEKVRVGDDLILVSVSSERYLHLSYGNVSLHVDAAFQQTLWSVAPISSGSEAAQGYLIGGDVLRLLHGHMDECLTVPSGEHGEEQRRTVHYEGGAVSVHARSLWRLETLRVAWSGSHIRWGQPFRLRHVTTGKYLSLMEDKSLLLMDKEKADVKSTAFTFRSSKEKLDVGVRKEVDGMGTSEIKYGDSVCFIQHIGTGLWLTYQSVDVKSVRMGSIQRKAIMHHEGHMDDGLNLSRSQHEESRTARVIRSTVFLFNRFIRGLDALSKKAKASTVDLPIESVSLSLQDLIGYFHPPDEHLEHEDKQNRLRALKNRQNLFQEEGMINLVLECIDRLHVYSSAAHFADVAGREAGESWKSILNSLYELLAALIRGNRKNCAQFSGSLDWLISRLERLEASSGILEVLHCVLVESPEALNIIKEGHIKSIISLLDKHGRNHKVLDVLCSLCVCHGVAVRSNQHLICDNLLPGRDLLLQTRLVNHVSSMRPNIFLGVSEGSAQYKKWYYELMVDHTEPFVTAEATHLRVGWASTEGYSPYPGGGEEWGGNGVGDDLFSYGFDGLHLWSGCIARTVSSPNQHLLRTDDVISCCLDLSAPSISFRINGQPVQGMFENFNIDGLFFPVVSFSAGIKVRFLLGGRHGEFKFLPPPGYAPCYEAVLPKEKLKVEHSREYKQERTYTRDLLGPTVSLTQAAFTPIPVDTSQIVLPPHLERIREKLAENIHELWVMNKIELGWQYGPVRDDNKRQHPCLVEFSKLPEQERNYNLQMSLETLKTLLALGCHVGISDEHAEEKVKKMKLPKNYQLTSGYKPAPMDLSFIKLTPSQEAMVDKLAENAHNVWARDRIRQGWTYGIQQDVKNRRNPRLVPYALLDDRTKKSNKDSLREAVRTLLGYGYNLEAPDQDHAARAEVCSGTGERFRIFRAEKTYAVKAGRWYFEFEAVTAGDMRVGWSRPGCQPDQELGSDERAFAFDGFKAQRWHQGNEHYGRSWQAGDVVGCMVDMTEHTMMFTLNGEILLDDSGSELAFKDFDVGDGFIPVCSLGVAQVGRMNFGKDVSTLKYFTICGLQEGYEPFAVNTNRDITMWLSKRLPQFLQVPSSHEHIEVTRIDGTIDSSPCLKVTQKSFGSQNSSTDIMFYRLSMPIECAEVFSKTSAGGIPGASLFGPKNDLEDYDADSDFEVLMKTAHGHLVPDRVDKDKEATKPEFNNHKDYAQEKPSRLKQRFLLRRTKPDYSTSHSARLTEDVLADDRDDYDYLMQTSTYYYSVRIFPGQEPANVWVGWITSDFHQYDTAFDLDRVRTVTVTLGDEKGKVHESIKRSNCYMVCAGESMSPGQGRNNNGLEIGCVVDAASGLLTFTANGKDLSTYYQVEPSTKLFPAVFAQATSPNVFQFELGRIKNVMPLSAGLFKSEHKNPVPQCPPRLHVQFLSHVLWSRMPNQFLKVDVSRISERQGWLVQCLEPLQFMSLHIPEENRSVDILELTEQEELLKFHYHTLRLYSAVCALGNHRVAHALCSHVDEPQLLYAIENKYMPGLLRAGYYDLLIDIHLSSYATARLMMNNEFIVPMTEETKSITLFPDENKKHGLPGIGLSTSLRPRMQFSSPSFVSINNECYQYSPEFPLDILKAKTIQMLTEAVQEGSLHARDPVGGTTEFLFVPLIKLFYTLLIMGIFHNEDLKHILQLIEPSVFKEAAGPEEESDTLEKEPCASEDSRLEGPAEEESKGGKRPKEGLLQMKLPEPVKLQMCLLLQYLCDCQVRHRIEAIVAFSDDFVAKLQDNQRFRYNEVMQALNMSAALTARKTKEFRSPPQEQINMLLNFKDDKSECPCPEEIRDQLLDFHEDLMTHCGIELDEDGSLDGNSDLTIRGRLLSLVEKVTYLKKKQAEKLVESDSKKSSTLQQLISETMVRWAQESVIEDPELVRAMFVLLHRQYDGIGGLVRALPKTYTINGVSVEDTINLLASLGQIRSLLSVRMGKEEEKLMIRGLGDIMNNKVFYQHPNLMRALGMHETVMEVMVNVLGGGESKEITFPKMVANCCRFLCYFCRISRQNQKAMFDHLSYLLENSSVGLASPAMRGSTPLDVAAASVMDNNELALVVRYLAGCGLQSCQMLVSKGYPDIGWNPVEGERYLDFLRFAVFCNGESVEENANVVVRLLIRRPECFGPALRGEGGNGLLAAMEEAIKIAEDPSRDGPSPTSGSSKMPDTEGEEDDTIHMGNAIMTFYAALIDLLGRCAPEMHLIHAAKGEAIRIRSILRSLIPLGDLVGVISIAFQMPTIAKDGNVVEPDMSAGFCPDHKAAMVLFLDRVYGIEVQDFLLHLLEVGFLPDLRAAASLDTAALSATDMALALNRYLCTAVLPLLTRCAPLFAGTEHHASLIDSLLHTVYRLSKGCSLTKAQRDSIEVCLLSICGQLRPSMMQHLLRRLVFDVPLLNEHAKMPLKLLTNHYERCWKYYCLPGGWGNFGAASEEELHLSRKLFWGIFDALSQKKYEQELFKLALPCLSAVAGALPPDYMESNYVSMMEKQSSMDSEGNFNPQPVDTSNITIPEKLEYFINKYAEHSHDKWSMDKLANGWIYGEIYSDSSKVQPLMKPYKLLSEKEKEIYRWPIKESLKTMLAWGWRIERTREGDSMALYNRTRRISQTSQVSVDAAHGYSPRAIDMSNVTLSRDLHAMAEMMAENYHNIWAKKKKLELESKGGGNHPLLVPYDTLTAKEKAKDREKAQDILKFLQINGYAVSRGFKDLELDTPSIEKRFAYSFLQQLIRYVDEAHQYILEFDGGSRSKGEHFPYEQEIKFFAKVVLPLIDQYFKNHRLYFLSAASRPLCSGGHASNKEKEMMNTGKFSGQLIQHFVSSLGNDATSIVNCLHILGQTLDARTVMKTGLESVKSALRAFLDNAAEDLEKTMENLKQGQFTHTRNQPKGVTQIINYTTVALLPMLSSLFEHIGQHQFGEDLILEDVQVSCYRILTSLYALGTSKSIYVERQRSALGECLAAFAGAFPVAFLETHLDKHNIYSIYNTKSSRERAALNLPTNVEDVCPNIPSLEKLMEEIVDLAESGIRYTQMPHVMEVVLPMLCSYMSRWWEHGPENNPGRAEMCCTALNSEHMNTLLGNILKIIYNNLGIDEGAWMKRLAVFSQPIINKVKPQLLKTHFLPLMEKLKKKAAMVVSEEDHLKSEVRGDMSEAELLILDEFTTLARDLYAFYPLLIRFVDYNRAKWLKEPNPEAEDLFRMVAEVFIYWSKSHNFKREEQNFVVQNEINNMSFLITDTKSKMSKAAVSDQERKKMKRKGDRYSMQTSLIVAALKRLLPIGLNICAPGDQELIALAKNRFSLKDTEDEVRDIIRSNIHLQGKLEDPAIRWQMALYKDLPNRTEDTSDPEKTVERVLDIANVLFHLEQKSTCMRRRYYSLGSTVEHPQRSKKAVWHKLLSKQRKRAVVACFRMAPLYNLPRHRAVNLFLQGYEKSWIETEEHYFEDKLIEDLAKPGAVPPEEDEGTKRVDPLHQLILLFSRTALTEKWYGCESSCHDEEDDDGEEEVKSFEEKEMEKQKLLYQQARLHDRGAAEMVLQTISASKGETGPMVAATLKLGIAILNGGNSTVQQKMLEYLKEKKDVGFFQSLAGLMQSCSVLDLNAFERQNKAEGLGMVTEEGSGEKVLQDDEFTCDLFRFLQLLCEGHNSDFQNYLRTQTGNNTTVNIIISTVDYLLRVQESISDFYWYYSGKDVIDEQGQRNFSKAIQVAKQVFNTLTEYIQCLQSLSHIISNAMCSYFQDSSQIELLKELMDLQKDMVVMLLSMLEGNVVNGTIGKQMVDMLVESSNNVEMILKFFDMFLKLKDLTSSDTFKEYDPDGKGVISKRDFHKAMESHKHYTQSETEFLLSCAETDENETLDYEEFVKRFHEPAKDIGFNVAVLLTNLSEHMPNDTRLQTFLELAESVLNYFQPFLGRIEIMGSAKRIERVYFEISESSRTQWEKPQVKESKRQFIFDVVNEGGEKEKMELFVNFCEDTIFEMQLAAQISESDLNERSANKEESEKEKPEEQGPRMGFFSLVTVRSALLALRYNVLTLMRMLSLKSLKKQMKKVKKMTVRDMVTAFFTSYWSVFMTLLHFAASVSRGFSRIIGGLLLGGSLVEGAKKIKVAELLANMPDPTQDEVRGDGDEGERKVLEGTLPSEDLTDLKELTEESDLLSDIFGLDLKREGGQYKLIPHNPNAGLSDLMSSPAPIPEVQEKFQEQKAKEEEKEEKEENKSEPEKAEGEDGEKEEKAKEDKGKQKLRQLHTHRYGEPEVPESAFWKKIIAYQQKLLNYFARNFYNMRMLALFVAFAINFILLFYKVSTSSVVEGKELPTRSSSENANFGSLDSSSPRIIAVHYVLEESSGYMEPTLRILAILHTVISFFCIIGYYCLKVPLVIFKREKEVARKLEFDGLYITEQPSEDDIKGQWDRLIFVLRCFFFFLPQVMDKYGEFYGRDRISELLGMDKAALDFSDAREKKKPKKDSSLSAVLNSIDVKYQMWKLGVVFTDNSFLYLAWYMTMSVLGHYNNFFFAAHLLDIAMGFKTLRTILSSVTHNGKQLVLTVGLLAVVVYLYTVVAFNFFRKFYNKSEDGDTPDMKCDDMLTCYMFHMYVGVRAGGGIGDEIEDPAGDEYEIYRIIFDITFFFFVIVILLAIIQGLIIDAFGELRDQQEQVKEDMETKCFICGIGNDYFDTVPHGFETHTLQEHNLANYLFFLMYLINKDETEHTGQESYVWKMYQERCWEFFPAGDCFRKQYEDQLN

In the case of COCCOC(=O)C1=C(C)NC(C)=C(C(=O)OC(C)C)C1c1cccc([N+](=O)[O-])c1 (centres unmarked) [nimodipine, 3-O-(2-methoxyethyl) 5-O-propan-2-yl 2,6-dimethyl-4-(3-nitrophenyl)-1,4-dihydropyridine-3,5-dicarboxylate], the “inhibition of cADPR-evoked Ca2+ signals” value ([1]; 25 μM) is reported as about 5%.

For CC1=C(C(=O)OC2CCCCC2)C(c2ccc([N+](=O)[O-])cc2)C2=C(CC(C)(C)CC2=O)N1 (centres unmarked) [FLI-06, cyclohexyl 2,7,7-trimethyl-4-(4-nitrophenyl)-5-oxo-1,4,5,6,7,8-hexahydroquinoline-3-carboxylate], the “effect on cADPR-evoked Ca2+ signals” value ([1]; cADPR 300 nM) was “blocked”, the “mode of inhibition of cADPR action” value [1] was “non-competitive inhibition” and the IC50 ([1]; read-out: IC50, inhibition of cADPR-evoked Ca2+ release, sea urchin egg homogenate, cADPR 300 nM) was 260 ± 23 nM. For the same compound, the “effect on NAADP-evoked Ca2+ release” value [2] was “did not impact”, the “effect on IP3-evoked Ca2+ release” value [3] was “did not impact” and the “effect on caffeine-evoked Ca2+ release” value [4] was “blocked”. For the same compound, the “effect on ryanodine-evoked Ca2+ release” value [5] was “blocked”, the “intrinsic agonist activity (Ca2+ elevation without cADPR)” value [6] was “did not result from any intrinsic agonist activity” and the “effect on cADPR-evoked Ca2+ transient” value [7] was “reduced”. The contraction phenotype [8] was “earlier contraction phenotype”, the “expression of cardiomyocyte-specific troponin T” value [8] was “enhanced expression” and the “effect on [3H]-ryanodine binding” value ([9]; contracting 30 μM free Ca2+) was “inhibited”. The “effect on [3H]-ryanodine binding” value ([9]; relaxed 100 nM free Ca2+) was “inhibited”, the “effect on [3H]-ryanodine binding” value ([10]; contracting 30 μM free Ca2+) was “inhibited” and the “effect on [3H]-ryanodine binding” value ([10]; relaxed 100 nM free Ca2+) was “inhibited”.

In the case of CNc1ccc2oc(C[C@H]3O[C@@]4(CC[C@H]3C)O[C@H]([C@H](C)C(=O)c3ccc[nH]3)[C@H](C)C[C@H]4C)nc2c1C(=O)O [A23187], the “effect on cADPR-evoked Ca2+ responses in primary screen” value ([1]; 25 μM, positive control) is given as “inhibited” and the “effect on NAADP-evoked Ca2+ responses in screen” value [11] is given as “inhibited”.

For N=c1c2cc(Br)n3c2ncn1[C@@H]1O[C@H](COP(=O)(O)OP(=O)(O)OC[C@H]2O[C@@H]3C(O)[C@H]2O)C(O)C1O (some centres unmarked) [8-Br-7-deaza-cADPR], the “mode of inhibition of cADPR action” value [1] was “competitive inhibitors”.

For NC(=S)c1ccc[n+]([C@@H]2O[C@H](COP(=O)([O-])OP(=O)(O)OC[C@H]3O[C@@H](n4cnc5c(N)ncnc54)[C@H](OP(=O)(O)O)[C@@H]3O)[C@@H](O)[C@H]2O)c1 [thio-NADP], the “effect on NAADP-evoked Ca2+ responses in screen” value [11] is listed as “selectively desensitized”.

In the case of COC(=O)C1=C(C)NC(C)=C(C(=O)OC)C1c1ccccc1[N+](=O)[O-] [nifedipine, dimethyl 2,6-dimethyl-4-(2-nitrophenyl)-1,4-dihydropyridine-3,5-dicarboxylate], the “inhibition of cADPR-evoked Ca2+ signals” value ([1]; 25 μM) is reported as about 3%.

For N=c1c2ncn3c2ncn1[C@@H]1O[C@H](COP(=O)(O)OP(=O)(O)OC[C@H]2O[C@@H]3[C@H](O)[C@@H]2O)[C@@H](O)[C@H]1O [cADPR, cyclic adenosine 5′-diphosphate ribose], the “effect on [3H]-ryanodine binding” value ([9]; contracting 30 μM free Ca2+) was “did not elicit any effects”, the “effect on [3H]-ryanodine binding” value ([9]; relaxed 100 nM free Ca2+) was “did not elicit any effects” and the “effect on [3H]-ryanodine binding” value ([10]; contracting 30 μM free Ca2+) was “did not elicit any effects”. For the same compound, the “effect on [3H]-ryanodine binding” value ([10]; relaxed 100 nM free Ca2+) was “did not elicit any effects”.

In the case of 8-Br-cADPR, the “effect on generation of cardiomyocytes” value [12] is given as “promoted the generation of cardiomyocytes”.
